The source made the active and inactive calls. The calls are words filed in the database; no cut-off is given here.
Columns and labels:
[1] = Volume of distribution at steady state in Beagle dog at 1 mg/kg administered by intravenous infusion for 1 hr; assay type: ADME, organism-based, Canis lupus familiaris; parameters: dose 1 mg/kg, route intravenous; conditions: in vivo, read-out: Vdss
[2] = tested on: Hepatocyte; assay: Intrinsic clearance in human hepatocytes measured per gram of liver at 0.54 to 0.7 X 10^6 cells/ml cell density; assay type: ADME, cell-based
Summary of the method: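 Intrinsic clearance in hepatocytes expressed as mL/min/g liver. Cell densities were 0.15–0.2 × 10^6 cells/mL or 0.54–0.7 × 10^6 cells/mL.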

[3] = target: T1, Prostaglandin G/H synthase 2 (Homo sapiens, UniProt P35354); assay: Inhibition of COX2
T1 sequence (P35354 whole entry): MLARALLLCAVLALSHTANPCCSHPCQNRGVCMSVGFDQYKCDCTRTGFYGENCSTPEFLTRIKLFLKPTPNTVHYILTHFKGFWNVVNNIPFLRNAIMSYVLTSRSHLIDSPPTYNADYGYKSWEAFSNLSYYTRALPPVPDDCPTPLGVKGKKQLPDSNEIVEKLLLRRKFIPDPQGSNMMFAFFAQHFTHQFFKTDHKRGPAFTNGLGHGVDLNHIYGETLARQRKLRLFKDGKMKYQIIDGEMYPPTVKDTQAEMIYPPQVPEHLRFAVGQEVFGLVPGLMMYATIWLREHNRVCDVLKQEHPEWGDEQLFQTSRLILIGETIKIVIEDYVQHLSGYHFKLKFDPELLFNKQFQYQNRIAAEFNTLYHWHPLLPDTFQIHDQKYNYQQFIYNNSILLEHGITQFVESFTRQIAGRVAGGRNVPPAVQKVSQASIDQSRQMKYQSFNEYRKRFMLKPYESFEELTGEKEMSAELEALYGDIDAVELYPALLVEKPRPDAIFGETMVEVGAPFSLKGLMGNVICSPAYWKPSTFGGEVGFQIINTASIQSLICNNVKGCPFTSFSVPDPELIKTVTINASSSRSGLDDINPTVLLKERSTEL

[4] = Half life in Beagle dog at 1 mg/kg administered by intravenous infusion for 1 hr; assay type: ADME, organism-based, Canis lupus familiaris; parameters: dose 1 mg/kg, route intravenous; conditions: in vivo
Summary of the method: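 Intravenous administration as a 1 h infusion of a 1 mg/kg dose. Rats were male Sprague-Dawley; dogs were beagle; monkeys were cynomolgus. Blood clearance, Vss and half-life determined.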

[5] = Drug level in mouse blood at 0.5 mg/kg/hr administered by infusion for 12 hrs; assay type: ADME, organism-based; conditions: intravenous, read-out: Drug uptake
Summary of the method: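 Steady-state 12 h infusion at 5 mL/kg/h to reach a target dose of 0.5 mg/kg/h; blood and brain concentrations measured. Data are the mean from three animals.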

[6] = Oral bioavailability in Beagle dog at 3 mg/kg; assay type: ADME, organism-based, Canis lupus familiaris; conditions: in vivo
Summary of the method: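 Single oral dose of 3 mg/kg in 1% (w/v) methylcellulose vehicle. Rats were male Sprague-Dawley; dogs were beagle. Bioavailability (Fpo) determined.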

[7] = Ratio of drug level in brain to blood of mouse at 0.5 mg/kg/hr administered by infusion for 12 hrs; conditions: brain and blood, intravenous
[8] = tested on: Rattus norvegicus; assay: Antianalgesic activity against complete Freund's adjuvant-induced rat inflammatory pain in rat assessed as reversal of hypersensitivity at 10 mg/kg, po bid for 5 days measured on day 5 after 1 hr; assay type: functional, organism-based; parameters: dose 10 mg/kg
[9] = target: Cytochrome P450 2C19 (Homo sapiens, UniProt P33261); assay: Inhibition of human CYP2C19; assay type: ADME
Chain of Cytochrome P450 2C19 (P33261 whole entry): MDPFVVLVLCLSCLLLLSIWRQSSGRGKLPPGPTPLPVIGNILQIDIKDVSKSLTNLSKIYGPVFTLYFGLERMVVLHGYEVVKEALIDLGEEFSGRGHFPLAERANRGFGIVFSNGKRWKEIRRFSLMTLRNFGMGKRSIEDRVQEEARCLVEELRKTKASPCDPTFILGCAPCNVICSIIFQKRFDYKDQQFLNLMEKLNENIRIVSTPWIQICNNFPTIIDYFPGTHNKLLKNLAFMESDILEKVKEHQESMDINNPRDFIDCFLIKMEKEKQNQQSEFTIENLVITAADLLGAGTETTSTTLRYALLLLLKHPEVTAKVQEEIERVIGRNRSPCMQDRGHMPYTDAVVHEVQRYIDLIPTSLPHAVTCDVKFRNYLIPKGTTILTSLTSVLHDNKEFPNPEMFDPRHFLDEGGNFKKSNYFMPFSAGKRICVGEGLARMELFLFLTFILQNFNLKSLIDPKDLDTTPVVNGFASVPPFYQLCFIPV
Summary of the method: (§1)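 Inhibition of metabolism of fluorometric substrates (Cypex protocol); IC50 values are the mean of three experiments ± standard deviation.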

[10] = Drug level in Landrace pig brain at 0.5 mg/kg/hr administered by infusion for 1 hrs; assay type: ADME, organism-based, Sus scrofa; conditions: intravenous, read-out: Drug uptake
Summary of the method: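 Landrace pig given a 1 h infusion; blood and brain concentrations measured in a single animal.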

[11] = Drug level in blood of complete Freund's adjuvant induced rat inflammatory pain model at 10 mg/kg, bid measured after 1 hr on day 5; assay type: ADME, organism-based; parameters: dose 10 mg/kg; conditions: read-out: Drug uptake
Summary of the method: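 Satellite group dosed at 10 mg/kg b.i.d. for 5 days; blood sampled 1 h post-dose on day 1 and on day 5.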

[12] = Ratio of drug level in brain to blood in complete Freund's adjuvant-induced rat inflammatory pain model at 1 mg/kg, po administered after 23 hrs of adjuvant challenge measured after 1 hr; assay type: ADME, organism-based; parameters: dose 1 mg/kg, route oral; conditions: brain and blood
Summary of the method: (§2)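 Rat CFA inflammatory pain model: oral dosing at 1, 3 or 10 mg/kg 23 h after intraplantar adjuvant; blood and brain sampled 1 h post-dose from the same animal; Br:Bl ratio is the mean from three animals.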

[13] = target: T2, Cytochrome P450 1A2 (Homo sapiens, UniProt P05177); assay: Inhibition of human CYP1A2; assay type: ADME; summary of the method: as §1
T2 sequence (P05177 whole entry): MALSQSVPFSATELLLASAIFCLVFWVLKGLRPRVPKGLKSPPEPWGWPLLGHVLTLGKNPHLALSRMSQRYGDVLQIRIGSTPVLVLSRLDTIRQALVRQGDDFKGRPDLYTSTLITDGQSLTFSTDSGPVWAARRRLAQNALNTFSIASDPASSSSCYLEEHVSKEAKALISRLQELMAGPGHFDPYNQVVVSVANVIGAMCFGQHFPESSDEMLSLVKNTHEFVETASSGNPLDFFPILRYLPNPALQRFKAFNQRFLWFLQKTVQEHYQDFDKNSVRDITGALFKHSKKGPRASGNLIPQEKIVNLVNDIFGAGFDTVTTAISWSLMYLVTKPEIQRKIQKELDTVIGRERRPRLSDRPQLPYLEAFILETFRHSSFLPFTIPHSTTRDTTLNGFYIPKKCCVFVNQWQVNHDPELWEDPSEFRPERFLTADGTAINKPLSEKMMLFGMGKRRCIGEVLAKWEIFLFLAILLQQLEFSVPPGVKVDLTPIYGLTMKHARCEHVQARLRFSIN

[14] = Solubility in FeSSIF after 0.5 hrs; assay type: physicochemical
Summary of the method: (§3)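 Solubility determined in water, FaSSIF and FeSSIF, all read at the 0.5 h time point.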

[15] = Solubility in water after 0.5 hrs; assay type: physicochemical; summary of the method: as §3
[16] = Ratio of drug level in brain to blood in complete Freund's adjuvant-induced rat inflammatory pain model at 3 mg/kg, po administered after 23 hrs of adjuvant challenge measured after 1 hr; assay type: ADME, organism-based; parameters: dose 3 mg/kg, route oral; conditions: brain and blood; summary of the method: as §2
[17] = target: T3, Prostaglandin E2 receptor EP1 subtype (Homo sapiens, UniProt P34995); assay: Displacement of [3H]PGE2 from human EP1 receptor expressed in CHO cells; assay type: cell-based
T3 sequence (P34995 whole entry): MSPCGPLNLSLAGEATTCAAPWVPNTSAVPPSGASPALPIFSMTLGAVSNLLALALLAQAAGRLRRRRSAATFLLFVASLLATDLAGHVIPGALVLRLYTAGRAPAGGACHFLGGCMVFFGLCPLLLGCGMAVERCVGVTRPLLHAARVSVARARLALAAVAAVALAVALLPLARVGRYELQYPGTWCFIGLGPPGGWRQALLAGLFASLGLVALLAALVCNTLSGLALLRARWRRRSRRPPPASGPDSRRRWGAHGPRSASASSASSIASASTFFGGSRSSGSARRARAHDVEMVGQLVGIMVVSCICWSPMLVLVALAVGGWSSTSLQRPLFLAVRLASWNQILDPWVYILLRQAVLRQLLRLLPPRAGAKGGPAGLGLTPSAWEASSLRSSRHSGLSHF
Summary of the method: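 Radioligand binding with [3H]-PGE2 in CHO cells overexpressing human EP1 receptor. Values are the mean of at least three experiments with standard deviations.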

[18] = target: Cytochrome P450 2D6 (Homo sapiens, UniProt P10635); assay: Inhibition of human CYP2D6; assay type: ADME; summary of the method: as §1
Chain of Cytochrome P450 2D6 (P10635 whole entry): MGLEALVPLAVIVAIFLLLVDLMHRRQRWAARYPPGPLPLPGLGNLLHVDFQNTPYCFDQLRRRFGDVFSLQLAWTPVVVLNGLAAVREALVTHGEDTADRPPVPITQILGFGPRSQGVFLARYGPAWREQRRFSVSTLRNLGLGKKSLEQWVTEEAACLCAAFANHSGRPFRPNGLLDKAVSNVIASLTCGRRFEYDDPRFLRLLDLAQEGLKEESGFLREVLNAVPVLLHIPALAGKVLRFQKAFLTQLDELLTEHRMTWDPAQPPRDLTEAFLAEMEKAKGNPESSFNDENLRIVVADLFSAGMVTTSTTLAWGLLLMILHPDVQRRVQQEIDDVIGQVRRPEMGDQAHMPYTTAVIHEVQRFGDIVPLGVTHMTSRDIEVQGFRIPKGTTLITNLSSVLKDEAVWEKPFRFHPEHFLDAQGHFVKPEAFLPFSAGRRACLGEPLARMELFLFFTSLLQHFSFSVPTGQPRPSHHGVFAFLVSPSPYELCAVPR

**Q.** With `O=C([O-])c1cccc(Cc2cc(Cl)ccc2OCc2ccc(Cl)cc2F)n1.[Na+]` as the compound, how does the Vd [1] read?
**A.** 0.6 L/kg

**Q.** And the CL [2]?
**A.** 0.7 mL/min/g

**Q.** What about the IC50 [3] of the same compound?
**A.** > 100 µM

**Q.** And the half-life [4]?
**A.** 1.1 h

**Q.** What about the concentration at 12 h [5] of the same compound?
**A.** 199 nM

**Q.** What about the bioavailability [6] of the same compound?
**A.** 39%

**Q.** And the Kp at 12 h [7]?
**A.** 0.28

**Q.** What about the Activity [8] of the same compound?
**A.** Active

**Q.** And the IC50 [9]?
**A.** 85 µM

**Q.** What about the concentration at 1 h [10] of the same compound?
**A.** 627 nM

**Q.** What about the concentration at 1 h [11] of the same compound?
**A.** 2610 nM

**Q.** And the Kp at 1 h [12]?
**A.** 0.37

**Q.** And the IC50 [13]?
**A.** 20 µM

**Q.** What about the solubility at 0.5 h [14] of the same compound?
**A.** 358 µg/mL

**Q.** And the solubility at 0.5 h [15]?
**A.** 890 µg/mL

**Q.** What about the Kp at 1 h [16] of the same compound?
**A.** 0.37

**Q.** What about the IC50 [17] of the same compound?
**A.** 0.0126 µM

**Q.** What about the IC50 [18] of the same compound?
**A.** > 100 µM

From ChEMBL document CHEMBL1138602, “Discovery of sodium 6-[(5-chloro-2-{[(4-chloro-2-fluorophenyl)methyl]oxy}phenyl)methyl]-2-pyridinecarboxylate (GSK269984A) an EP(1) receptor antagonist for the treatment of inflammatory pain” (Bioorg Med Chem Lett, 2009)
